This note sets out measurements from ChEMBL document CHEMBL1142465, “Novel potent inhibitors of A. thaliana cytokinin oxidase/dehydrogenase” (Bioorg Med Chem, 2008).

Data set [1] relates to Nicotiana tabacum. Description: Cytokinin-like effect in tobacco assessed as stimulation of callus growth at 10 umol/L relative to 6-benzylaminopurine. In kind it is functional. The conditions noted are these: at 10 µM.
The next data set concerns Triticum aestivum. The data set can be described thus: Cytokinin-like effect in wheat assessed as retention of chlorophyll in excised leaves at 100 umol/L by senescence assay relative to 6-benzylaminopurine. In kind it is functional. As to conditions: at 100 µM.
In data set [2] the test system is Amaranthus. Description: Cytokinin-like effect in Amaranthus cotyledons assessed as dark induction of betacyanin synthesis at 100 umol/L relative to 6-benzylaminopurine. In kind it is functional. The conditions noted are these: at 100 µM.
A further data set addresses Histidine kinase 4 (Arabidopsis thaliana, UniProt Q9C5U0). Description: Activation of Arabidopsis thaliana AHK4/CRE1 receptor expressed in Escherichia coli KMI001 by beta-galactosidase activity.
For a further data set, the target named is T1, Histidine kinase 3 (Arabidopsis thaliana, UniProt Q9C5U1).
T1 sequence (Q9C5U1 whole entry): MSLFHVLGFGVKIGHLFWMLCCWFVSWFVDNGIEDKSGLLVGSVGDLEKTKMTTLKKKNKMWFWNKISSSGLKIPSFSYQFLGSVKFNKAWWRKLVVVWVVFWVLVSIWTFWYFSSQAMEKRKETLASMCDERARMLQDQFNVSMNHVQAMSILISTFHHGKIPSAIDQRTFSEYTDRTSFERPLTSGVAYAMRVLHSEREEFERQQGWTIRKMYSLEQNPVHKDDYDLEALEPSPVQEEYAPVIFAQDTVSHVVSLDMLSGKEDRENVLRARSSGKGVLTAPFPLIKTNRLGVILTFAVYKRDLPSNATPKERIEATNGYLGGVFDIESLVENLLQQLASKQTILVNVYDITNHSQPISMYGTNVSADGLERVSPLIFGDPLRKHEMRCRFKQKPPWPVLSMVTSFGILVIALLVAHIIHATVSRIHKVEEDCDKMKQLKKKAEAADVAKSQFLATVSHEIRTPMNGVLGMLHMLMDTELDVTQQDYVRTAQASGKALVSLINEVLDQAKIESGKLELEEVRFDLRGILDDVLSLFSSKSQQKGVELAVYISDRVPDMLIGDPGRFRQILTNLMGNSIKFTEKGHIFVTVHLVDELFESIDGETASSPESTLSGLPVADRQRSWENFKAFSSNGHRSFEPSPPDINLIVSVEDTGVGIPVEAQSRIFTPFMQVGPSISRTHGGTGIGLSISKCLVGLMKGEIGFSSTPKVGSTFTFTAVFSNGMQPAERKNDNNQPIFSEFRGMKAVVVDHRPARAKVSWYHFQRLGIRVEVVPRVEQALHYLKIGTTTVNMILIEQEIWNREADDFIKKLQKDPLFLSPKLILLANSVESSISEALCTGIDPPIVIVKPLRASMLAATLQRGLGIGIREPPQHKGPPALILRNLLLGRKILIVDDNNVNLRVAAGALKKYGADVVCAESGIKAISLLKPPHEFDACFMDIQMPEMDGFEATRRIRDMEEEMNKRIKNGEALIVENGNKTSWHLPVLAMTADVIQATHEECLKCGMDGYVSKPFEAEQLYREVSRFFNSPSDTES
The data set can be described thus: Activation of Arabidopsis thaliana AHK3 receptor expressed in Escherichia coli KMI001 by beta-galactosidase activity.

The target of data set [3] is T2, Cytokinin dehydrogenase 2 (Arabidopsis thaliana, UniProt Q9FUJ3).
T2 sequence (Q9FUJ3 whole entry): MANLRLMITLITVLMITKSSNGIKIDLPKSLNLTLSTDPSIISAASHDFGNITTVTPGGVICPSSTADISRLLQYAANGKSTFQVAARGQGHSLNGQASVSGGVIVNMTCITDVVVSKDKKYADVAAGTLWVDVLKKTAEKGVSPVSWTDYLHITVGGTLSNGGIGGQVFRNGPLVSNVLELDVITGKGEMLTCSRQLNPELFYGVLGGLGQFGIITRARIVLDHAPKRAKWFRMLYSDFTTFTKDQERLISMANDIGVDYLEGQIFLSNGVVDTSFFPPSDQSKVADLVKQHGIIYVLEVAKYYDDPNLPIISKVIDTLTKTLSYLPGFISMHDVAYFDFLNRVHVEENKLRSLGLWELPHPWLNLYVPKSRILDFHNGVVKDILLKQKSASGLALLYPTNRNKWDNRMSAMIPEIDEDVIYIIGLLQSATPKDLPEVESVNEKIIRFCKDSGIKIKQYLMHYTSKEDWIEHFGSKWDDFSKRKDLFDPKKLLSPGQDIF
The data set can be described thus: Inhibition of sArabidopsis thaliana CKX2 expressed in Saccharomyces cerevisiae 23344c ura-.

The test system of data set [4] is Nicotiana tabacum. The data set can be described thus: Cytokinin-like effect in tobacco assessed as stimulation of callus growth at 100 umol/L relative to 6-benzylaminopurine. In kind it is functional. In short, it runs like this: (§1)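 Cytokinin-dependent tobacco callus growth in 6-well plates, 3 mL MS medium per well, otherwise per published protocol. Compounds from DMSO stocks diluted into medium, final DMSO ≤0.2%. Five replicates per concentration, whole test repeated at least three times. Activity expressed relative to BAP set at 100 (reference 10^-6 M BAP) at the optimal concentration.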

In data set [5] the test system is Nicotiana tabacum. Description: Cytokinin-like effect in tobacco assessed as stimulation of callus growth at 1 umol/L relative to 6-benzylaminopurine. In kind it is functional. In short, it runs like this:
as §1

The subject of data set [6] is Nicotiana tabacum. Description: Toxicity in tobacco assessed as inhibition of callus growth at 100 uM. As to conditions: in vivo. The method, boiled down:
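Tobacco callus growth dose-response up to 100 µM in 6-well plates with 3 mL MS medium per well. Compounds from DMSO stocks diluted into medium, final DMSO ≤0.2%. Five replicates per concentration. Readings compared against a control treatment with no cytokinin.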

Data set [7] has as its system Amaranthus. Description: Cytokinin-like effect in Amaranthus cotyledons assessed as dark induction of betacyanin synthesis at 10 umol/L relative to 6-benzylaminopurine. In kind it is functional. The method, boiled down: (§2)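 Dark induction of betacyanin synthesis in Amaranthus cotyledons, per previously published protocol. Compounds from DMSO stocks diluted into medium, final DMSO ≤0.2%. Five replicates per concentration, whole test repeated at least three times. Relative activity taken at the optimal concentration against BAP set at 100 (reference 10^-5 M BAP).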

Data set [8] concerns Amaranthus. The data set can be described thus: Cytokinin-like effect in Amaranthus cotyledons assessed as dark induction of betacyanin synthesis at 0.1 umol/L relative to 6-benzylaminopurine. In kind it is functional. In short, it runs like this: as §2
The test system of data set [9] is Nicotiana tabacum. Description: Cytokinin-like effect in tobacco assessed as stimulation of callus growth at 0.1 umol/L relative to 6-benzylaminopurine. In kind it is functional. The method, boiled down:
as §1

Chain of Histidine kinase 4 (Q9C5U0 whole entry): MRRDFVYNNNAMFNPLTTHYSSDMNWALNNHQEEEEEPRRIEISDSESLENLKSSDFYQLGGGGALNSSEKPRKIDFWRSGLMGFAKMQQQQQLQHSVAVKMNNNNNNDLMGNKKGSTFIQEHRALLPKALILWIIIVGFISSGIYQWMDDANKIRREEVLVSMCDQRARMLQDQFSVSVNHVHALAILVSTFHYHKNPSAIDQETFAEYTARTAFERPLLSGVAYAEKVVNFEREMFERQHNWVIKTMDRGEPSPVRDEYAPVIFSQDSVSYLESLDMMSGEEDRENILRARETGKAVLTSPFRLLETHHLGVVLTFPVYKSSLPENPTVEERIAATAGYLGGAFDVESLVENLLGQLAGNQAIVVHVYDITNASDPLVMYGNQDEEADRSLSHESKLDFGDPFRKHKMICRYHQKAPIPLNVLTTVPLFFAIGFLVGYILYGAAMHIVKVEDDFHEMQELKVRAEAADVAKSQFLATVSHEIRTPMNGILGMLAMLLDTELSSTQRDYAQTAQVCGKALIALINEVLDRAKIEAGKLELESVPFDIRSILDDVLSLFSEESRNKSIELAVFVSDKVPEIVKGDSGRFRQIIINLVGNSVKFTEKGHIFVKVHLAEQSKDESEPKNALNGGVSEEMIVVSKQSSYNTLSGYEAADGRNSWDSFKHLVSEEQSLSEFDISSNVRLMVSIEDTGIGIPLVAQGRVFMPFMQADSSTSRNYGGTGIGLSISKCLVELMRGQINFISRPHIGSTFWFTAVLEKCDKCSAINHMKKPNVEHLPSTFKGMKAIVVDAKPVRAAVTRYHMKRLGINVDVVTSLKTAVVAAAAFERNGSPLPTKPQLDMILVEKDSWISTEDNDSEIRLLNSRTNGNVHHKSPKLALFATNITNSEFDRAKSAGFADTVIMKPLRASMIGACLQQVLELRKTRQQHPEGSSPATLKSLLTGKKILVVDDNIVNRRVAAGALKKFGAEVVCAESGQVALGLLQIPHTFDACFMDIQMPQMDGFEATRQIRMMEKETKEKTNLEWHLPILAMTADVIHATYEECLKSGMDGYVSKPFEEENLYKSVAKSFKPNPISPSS

Regarding `Oc1cccc(Nc2nc(Cl)nc3[nH]cnc23)c1`, the results for the Activity in the data set with Nicotiana tabacum [1], in the data set with Triticum aestivum and in the data set on Amaranthus [2] were 111%, 6% and 52%, respectively. Further, the EC50 (usually the concentration at which the effect is half-maximal) on Histidine kinase 4 is 3.75 µM; at Histidine kinase 3, 13 µM. In addition, half-maximal inhibition in [3] (IC50) required 3.75 µM.
As for `COc1ccccc1Nc1nc(Cl)nc2[nH]cnc12`, the results for the Activity in the data set with Nicotiana tabacum [1], with Triticum aestivum and in the data set on Amaranthus [2] were 100%, 29% and 63%, respectively. At Histidine kinase 3, this molecule registered an EC50 of 33 µM. Further, the IC50 (usually the midpoint of a concentration-inhibition curve) in data set [3] is more than 100 µM.
Consider `COc1cccc(Nc2nc(Cl)nc3c2ncn3C(C)C)c1`, for which the Activity in the data set on Nicotiana tabacum [1] came out at 38%; in the data set with Triticum aestivum, 5%; in the data set on Amaranthus [2] it was 44%. In data set [3], this molecule displayed an IC50 of more than 100 µM.
Consider `COc1cccc(Nc2ncnc3[nH]cnc23)c1`, for which the Activity in the data set with Nicotiana tabacum [1] worked out at 42%; in the data set with Triticum aestivum, 13%; in the data set with Amaranthus [2], 124.5%. Besides, the EC50 at Histidine kinase 4 was 31 µM; at Histidine kinase 3, 2.3 µM. Further, in [3], the IC50 is 12.4 µM.
Turning to `COc1cccc(Nc2nc(Cl)nc3c2ncn3C)c1`, the Activity with Nicotiana tabacum [1] was 76%; in the data set with Triticum aestivum it was 30%; in the data set with Amaranthus [2], 69%. The IC50 in [3] is 61 µM.
As to `COc1cccc(Nc2nc([N+](=O)[O-])nc3[nH]cnc23)c1`, the Activity with Nicotiana tabacum [4] is reported as 35.5%; in the data set with Triticum aestivum, 15%; in the data set with Amaranthus [2], 43%. The molecule also returned a half-maximal inhibitory concentration (IC50) in [3] of 14 µM.
Regarding `Clc1ccc(Nc2nc(Cl)nc3[nH]cnc23)cc1`, the values for the Activity with Nicotiana tabacum [1], in the data set with Triticum aestivum and in the data set on Amaranthus [2] were 77%, 10% and 139%, respectively. Also, the EC50 is more than 50 µM on Histidine kinase 4 and 15.1 µM at Histidine kinase 3. The molecule also showed an IC50 in data set [3] of 25.4 µM.
For the molecule `Fc1cccc(Nc2nc(Cl)nc3[nH]cnc23)c1`, the Activity is 15% in the data set on Triticum aestivum, 147% with Amaranthus [2] and 101% in the data set with Nicotiana tabacum [5]. Moreover, the EC50 at Histidine kinase 4 was determined as 24.8 µM; on Histidine kinase 3, 6 µM. The same molecule registered an IC50 in data set [3] of 7.5 µM.
In the case of `Oc1ccc(Nc2nc(Cl)nc3[nH]cnc23)cc1`, the Activity came to 60% with Nicotiana tabacum [4], 14% with Triticum aestivum and 47.5% in the data set with Amaranthus [2]. Further, the EC50 at Histidine kinase 4 is 4.6 µM; on Histidine kinase 3, 16.5 µM. Moreover, the IC50 in [3] was more than 100 µM.
Regarding `COc1cccc(Nc2nc(N)nc3[nH]cnc23)c1`, the Activity turned out to be 71% in the data set with Nicotiana tabacum [1], 16% in the data set on Triticum aestivum and 116% with Amaranthus [2]. Besides, the IC50 in [3] turned out to be 27 µM.
For the molecule `Fc1ccc(Nc2nc(Cl)nc3[nH]cnc23)cc1`, the Activity is 5% with Triticum aestivum, 92% in the data set with Amaranthus [2], “Non-toxic” with Nicotiana tabacum [6] and 99% with Nicotiana tabacum [5]. On Histidine kinase 3, this molecule came in with an EC50 of 50 µM. This molecule also registered an IC50 in [3] of 50 µM.
Turning to `COc1cccc(Nc2nc(F)nc3[nH]cnc23)c1`, the results for the Activity in the data set with Nicotiana tabacum [1], with Triticum aestivum and in the data set with Amaranthus [2] were 74%, 13.5% and 107%, respectively. Moreover, the EC50 at Histidine kinase 4 and on Histidine kinase 3 was 19 µM throughout. Moreover, in [3], the IC50 is 1 µM.
For the molecule `Oc1ccccc1Nc1nc(Cl)nc2nc[nH]c12`, the EC50 was more than 50 µM on Histidine kinase 4 and 19 µM at Histidine kinase 3. This molecule also showed an IC50 in [3] of more than 100 µM.
With `Clc1cccc(Nc2nc(Cl)nc3[nH]cnc23)c1`, the Activity in the data set with Nicotiana tabacum [1] was found to be 95%; in the data set on Amaranthus [7], 119%; in the data set on Triticum aestivum it was 11.5%. Moreover, at Histidine kinase 3, the EC50 came to 10.7 µM. Besides, inhibition in data set [3] was half-maximal at 3.9 µM (IC50).
As to `COc1ccc(Nc2nc(Cl)nc3[nH]cnc23)cc1`, the Activity was 76% in the data set on Nicotiana tabacum [1], 19% in the data set on Triticum aestivum and 60% in the data set with Amaranthus [2]. Besides, the IC50 in data set [3] is more than 100 µM.
As to `Clc1nc(Nc2ccccc2)c2nc[nH]c2n1`, the Activity turned out to be 23% in the data set with Triticum aestivum, 139% in the data set on Amaranthus [2] and 103% in the data set with Nicotiana tabacum [5]. At Histidine kinase 3, the EC50 was more than 50 µM. The molecule further gave an IC50 in data set [3] of 80 µM.
Take `COc1cccc(Nc2nc(SC)nc3[nH]cnc23)c1`: the results for the Activity with Nicotiana tabacum [1], in the data set on Triticum aestivum and in the data set on Amaranthus [2] were 91%, 2% and 101%, respectively. For the same molecule, in data set [3], the concentration for half-maximal inhibition (IC50) is more than 100 µM.
Regarding `COc1cccc(Nc2nc(Cl)nc3[nH]cnc23)c1`, the results for the Activity in the data set with Nicotiana tabacum [1], in the data set on Triticum aestivum and in the data set on Amaranthus [2] were 103%, 11% and 149%, respectively. In addition, the EC50 on Histidine kinase 4 stood at 7 µM; at Histidine kinase 3, 21 µM. Besides, in data set [3], half-maximal inhibition (IC50) was put at 1.9 µM.
Regarding `C/C(=C\CNc1ncnc2[nH]cnc12)CO`, the values for the Activity in the data set on Nicotiana tabacum [1], in the data set with Triticum aestivum and in the data set on Amaranthus [2] were 104.6%, 122% and 129.6%, respectively. Also, the EC50 stood at 1.1 µM at Histidine kinase 4 and 0.7 µM on Histidine kinase 3.
`c1ccc(Nc2ncnc3[nH]cnc23)cc1`: the Activity in the data set on Nicotiana tabacum [4] came out at 47%; in the data set on Triticum aestivum it was 14%; in the data set with Amaranthus [2], 52%. For the same molecule, the EC50 on Histidine kinase 3 is more than 50 µM.
`O=C(Nc1ccccc1)Nc1cnns1` [THIDIAZURON]: the values for the Activity in the data set with Amaranthus [8], in the data set on Nicotiana tabacum [9] and in the data set on Triticum aestivum were 121.1%, 102.3% and 108.7%, respectively. The EC50 was 1 µM on Histidine kinase 4 and 0.95 µM on Histidine kinase 3. Also, the midpoint of inhibition in data set [3], the IC50, lay at 29 µM.
